Test results published in ChEMBL document CHEMBL5303300, “EUbOPEN Chemogenomics Library - Multiplex” (2023).
Several values for one entry are separate records, joined by “and”; a condition that tells them apart may be missing. Equal values may be shown once.

Key:
U2OS = experiment: Multiplex assay against U2OS; format: toxicity, cell-based; conditions: human, number of replicates 2
Summary of the method: (§1)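 Hoechst33342, BioTracker Green Microtubule Cytoskeleton Dye, MitoTracker Red and Annexin V Alexa Fluor 680 were added to live cells at seeding, and imaging on a CQ1 microscope at 37°C and 5% CO2 followed compound addition. Gating by CellPathfinder machine learning separated cells into Hoechst high-intensity objects or normal cells, then normal cells into healthy, pyknosed or fragmented nuclei, then pyknosed cells into mitotic or apoptotic. Per cents of healthy-nucleus cells are reported for the tubulin, mitochondrial-mass and membrane-permeability phenotypes.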

Fibroblast = experiment: Multiplex assay against human fibroblast; format: toxicity, cell-based; conditions: number of replicates 2; summary of the method: as §1
[1] = 24 h, 10 µM, compound concentration 10 uM
[2] = 48 h, 1 µM, compound concentration 1 uM
[3] = 48 h, 10 µM, compound concentration 10 uM
[4] = 12 h, 1 µM, compound concentration 1 uM
[5] = 12 h, 10 µM, compound concentration 10 uM
[6] = 24 h, 1 µM, compound concentration 1 uM

COc1cccc(Cn2cc(C(=O)Nc3ccc(C)c(S(=O)(=O)N4CCOCC4)c3)c(-c3ccc(C)cc3)n2)c1
Population Apoptotic (%) (U2OS; [1]): 60% and 72%
Population Fragmented Nuclei (%) (U2OS; [1]): 15% and 6%
Population Healthy Nuclei (%) (U2OS; [1]): 46% and 70%
Population Hoechst High Intensity Objects (%) (U2OS; [1]): 0%
Population Membrane Permeable-Phenotype (%) (U2OS; [1]): 44% and 47%
Population Mitotic Cells (%) (U2OS; [1]): 40% and 27%
Population Normal (%) (U2OS; [1]): 100%
Population Pyknosed Nuclei (%) (U2OS; [1]): 38% and 23%
Population Tubulin-Different-Phenotype (%) (U2OS; [1]): 94% and 90%
Population Apoptotic (%) (U2OS; [2]): 45% and 67%
Population Healthy Nuclei (%) (U2OS; [2]): 48% and 83%
Population Hoechst High Intensity Objects (%) (U2OS; [2]): 0%
Population Membrane Permeable-Phenotype (%) (U2OS; [2]): 10% and 3%
Population Mitochondria Different-Phenotype (%) (U2OS; [2]): 10% and 4%
Population Mitotic Cells (%) (U2OS; [2]): 54% and 32%
Population Normal (%) (U2OS; [2]): 100%
Population Pyknosed Nuclei (%) (U2OS; [2]): 26% and 12%
Population Tubulin-Different-Phenotype (%) (U2OS; [2]): 65% and 80%
Population Apoptotic (%) (U2OS; [3]): 73% and 70%
Population Fragmented Nuclei (%) (U2OS; [3]): 7% and 21%
Population Healthy Nuclei (%) (U2OS; [3]): 63% and 32%
Population Hoechst High Intensity Objects (%) (U2OS; [3]): 0%
Population Membrane Permeable-Phenotype (%) (U2OS; [3]): 56% and 33%
Population Mitochondria Different-Phenotype (%) (U2OS; [3]): 21% and 16%
Population Mitotic Cells (%) (U2OS; [3]): 26% and 29%
Population Normal (%) (U2OS; [3]): 99% and 100%
Population Pyknosed Nuclei (%) (U2OS; [3]): 28% and 45%
Population Tubulin-Different-Phenotype (%) (U2OS; [3]): 85% and 100%
Population Apoptotic (%) (Fibroblast; [4]): 48% and 37%
Population Fragmented Nuclei (%) (Fibroblast; [4]): 7% and 6%
Population Healthy Nuclei (%) (Fibroblast; [4]): 65% and 67%
Population Hoechst High Intensity Objects (%) (Fibroblast; [4]): 0% and 1%
Population Membrane Permeable-Phenotype (%) (Fibroblast; [4]): 13% and 10%
Population Mitochondria Different-Phenotype (%) (Fibroblast; [4]): 2% and 3%
Population Mitotic Cells (%) (Fibroblast; [4]): 51% and 62%
Population Normal (%) (Fibroblast; [4]): 100% and 98%
Population Pyknosed Nuclei (%) (Fibroblast; [4]): 26% and 27%
Population Tubulin-Different-Phenotype (%) (Fibroblast; [4]): 44% and 39%
Total Cell Count (Fibroblast; [4]): 152 and 203
Population Apoptotic (%) (Fibroblast; [5]): 39% and 45%
Population Fragmented Nuclei (%) (Fibroblast; [5]): 6% and 7%
Population Healthy Nuclei (%) (Fibroblast; [5]): 63% and 53%
Population Hoechst High Intensity Objects (%) (Fibroblast; [5]): 0% and 1%
Population Membrane Permeable-Phenotype (%) (Fibroblast; [5]): 21% and 28%
Population Mitochondria Different-Phenotype (%) (Fibroblast; [5]): 2% and 1%
Population Mitotic Cells (%) (Fibroblast; [5]): 60% and 54%
Population Normal (%) (Fibroblast; [5]): 100% and 98%
Population Pyknosed Nuclei (%) (Fibroblast; [5]): 29% and 38%
Population Tubulin-Different-Phenotype (%) (Fibroblast; [5]): 93% and 85%
Total Cell Count (Fibroblast; [5]): 191 and 229
Population Apoptotic (%) (Fibroblast; [6]): 57% and 42%
Population Fragmented Nuclei (%) (Fibroblast; [6]): 9% and 10%
Population Healthy Nuclei (%) (Fibroblast; [6]): 64% and 59%
Population Hoechst High Intensity Objects (%) (Fibroblast; [6]): 0%
Population Membrane Permeable-Phenotype (%) (Fibroblast; [6]): 13% and 9%
Population Mitochondria Different-Phenotype (%) (Fibroblast; [6]): 1% and 3%
Population Mitotic Cells (%) (Fibroblast; [6]): 42% and 57%
Population Normal (%) (Fibroblast; [6]): 100%
Population Pyknosed Nuclei (%) (Fibroblast; [6]): 25% and 30%
Population Tubulin-Different-Phenotype (%) (Fibroblast; [6]): 44% and 38%
Total Cell Count (Fibroblast; [6]): 162 and 205
Population Apoptotic (%) (Fibroblast; [1]): 66% and 67%
Population Fragmented Nuclei (%) (Fibroblast; [1]): 9%
Population Healthy Nuclei (%) (Fibroblast; [1]): 70% and 57%
Population Hoechst High Intensity Objects (%) (Fibroblast; [1]): 0% and 1%
Population Membrane Permeable-Phenotype (%) (Fibroblast; [1]): 14% and 20%
Population Mitochondria Different-Phenotype (%) (Fibroblast; [1]): 2% and 7%
Population Mitotic Cells (%) (Fibroblast; [1]): 33% and 32%
Population Normal (%) (Fibroblast; [1]): 100% and 98%
Population Pyknosed Nuclei (%) (Fibroblast; [1]): 19% and 32%
Population Tubulin-Different-Phenotype (%) (Fibroblast; [1]): 90% and 84%
Total Cell Count (Fibroblast; [1]): 199 and 219
Population Apoptotic (%) (Fibroblast; [2]): 73% and 64%
Population Fragmented Nuclei (%) (Fibroblast; [2]): 13% and 11%
Population Healthy Nuclei (%) (Fibroblast; [2]): 65% and 67%
Population Hoechst High Intensity Objects (%) (Fibroblast; [2]): 0%
Population Membrane Permeable-Phenotype (%) (Fibroblast; [2]): 6% and 9%
Population Mitochondria Different-Phenotype (%) (Fibroblast; [2]): 1% and 2%
Population Mitotic Cells (%) (Fibroblast; [2]): 26% and 35%
Population Normal (%) (Fibroblast; [2]): 100% and 99%
Population Pyknosed Nuclei (%) (Fibroblast; [2]): 21% and 20%
Population Tubulin-Different-Phenotype (%) (Fibroblast; [2]): 34%
Total Cell Count (Fibroblast; [2]): 178 and 191
Population Apoptotic (%) (Fibroblast; [3]): 75%
Population Fragmented Nuclei (%) (Fibroblast; [3]): 15% and 17%
Population Healthy Nuclei (%) (Fibroblast; [3]): 69% and 58%
Population Hoechst High Intensity Objects (%) (Fibroblast; [3]): 0% and 1%
Population Membrane Permeable-Phenotype (%) (Fibroblast; [3]): 25% and 23%
Population Mitochondria Different-Phenotype (%) (Fibroblast; [3]): 1% and 5%
Population Mitotic Cells (%) (Fibroblast; [3]): 25%
Population Normal (%) (Fibroblast; [3]): 100% and 98%
Population Pyknosed Nuclei (%) (Fibroblast; [3]): 15% and 23%
Population Tubulin-Different-Phenotype (%) (Fibroblast; [3]): 89% and 83%
Total Cell Count (Fibroblast; [3]): 210 and 238
